Experiment [1] addresses T1, Pa MurB (Pseudomonas aeruginosa, UniProt Q9HZM7).
T1 sequence (Q9HZM7 1-339): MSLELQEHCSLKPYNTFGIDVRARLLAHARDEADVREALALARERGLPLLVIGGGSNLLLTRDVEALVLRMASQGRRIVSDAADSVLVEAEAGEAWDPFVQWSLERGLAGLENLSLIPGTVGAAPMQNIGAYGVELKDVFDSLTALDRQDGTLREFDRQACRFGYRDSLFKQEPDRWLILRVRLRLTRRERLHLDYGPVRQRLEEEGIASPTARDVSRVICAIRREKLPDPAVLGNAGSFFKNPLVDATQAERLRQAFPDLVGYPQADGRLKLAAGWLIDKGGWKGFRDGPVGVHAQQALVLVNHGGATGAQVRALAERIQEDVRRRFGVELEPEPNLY
Kind of experiment: Isothermal titration calorimetry. In kind it is binding. In short, it runs like this: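 ITC at 25 °C. Pa MurB was dialysed overnight at 4 °C into 25 mM Tris-HCl pH 8.0, 150 mM NaCl; cell and syringe solutions were in the same buffer with 5% DMSO final. Usually 50 μM MurB with 3.0 mM fragment; some runs used 1.0 or 0.5 mM ligand or 200 μM MurB. A 0.4 μL first injection was discarded, then 28 × 1.5 μL every 120 s. One-site fit; LE = −(RTlnKd)/heavy atoms, in kcal/mol per heavy atom.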
(In ITC the heat of successive injections is recorded.)

Experiment [2] concerns the target T1, Pa MurB. The experiment is described as follows: Surface plasmon resonance. In kind it is binding. In short, it runs like this:
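Pa MurB amine-coupled to a CM5 chip. Running buffer: 10 mM NaPO4 pH 7, 150 mM NaCl, 2% DMSO, 25 °C. Each test compound at 1 mM in running buffer was injected for 30 s at […], with 320 s dissociation. Each was run twice, in reverse orders, with solvent correction. Response units were compared visually with those of the initial pyrazole fragment hit.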

Setting [3] is: Table 5, LE = −(RTlnKd)/(number of heavy atoms).
Setting [4] is: Table 4, RU of fragment at 1 mM compared with RU of fragment 4, n = 2.
Where [5] appears, read: Kd(μM) ITC, Table 4, 50 μM MurB, 3.0 mM fragment, fragment 41: 200 μM MurB.
[6] abbreviates: Table 4, LE = −(RTlnKd)/(number of heavy atoms).
[7] abbreviates: Table 5, RU of compound at 1.0 mM compared with RU of fragment 4, n = 2.
The mark [8] stands for this setting: Table 6, LE = −(RTlnKd)/(number of heavy atoms).
The mark [9] stands for this setting: Table 3, RU of fragment at 1 mM compared with RU of fragment 4, n = 2.
[10] abbreviates: Table 3, LE = –(RTlnKd)/(number of heavy atoms).
The mark [11] stands for this setting: Table 6, RU of fragment at 1.0 mM compared with RU of fragment 4, n = 2.

As a reminder, the Kd is the constant that tells how readily two partners part at equilibrium.

In turn, `Cc1cc(Cl)c(Cl)cc1-n1c(C)cc(C(=O)O)c1C(F)(F)F` [Fragment 54] returned an LE on Pa MurB [1] (setting [3]) of 0.32 kcal/mol per heavy atom.
Regarding `Cc1cc([N+](=O)[O-])ccc1-n1ncc(C(=O)O)c1C(F)(F)F` [Fragment 36], the “SPR RU>RUf4 1.0 mM” value at Pa MurB [2] (setting [4]) is “yes”. Also, the Kd on Pa MurB [1] (setting [5]) was 208 ± 28 µM. Moreover, at Pa MurB [1] (setting [6]), the LE was determined as 0.23 kcal/mol per heavy atom.
Take `Cc1cc(Cl)c(Cl)cc1-n1ncc(C(=O)O)c1C(F)(F)F` [Fragment 44]: the “SPR RU>RUf4 1.0 mM” value at Pa MurB [2] (setting [7]) is “yes”. Moreover, the LE on Pa MurB [1] (setting [3]) was 0.35 kcal/mol per heavy atom.
As for `O=C(O)c1cnn(-c2ccc(Cl)c(Cl)c2)c1C(F)(F)F` [Fragment 43, 1-(3,4-Dichlorophenyl)-5-(trifluoromethyl)-1H-pyrazole-4-carboxylic Acid], on Pa MurB [2] (setting [4]), the “SPR RU>RUf4 1.0 mM” value is recorded as “yes”. Moreover, the LE on Pa MurB [1] (setting [6]) worked out at 0.31 kcal/mol per heavy atom.
As for `Cc1cccc(C)c1-n1c(C)cc(C(=O)O)c1C` [Fragment 47], the “SPR RU>RUf4 1.0 mM” value on Pa MurB [2] (setting [7]) is “no”. The compound also showed an LE on Pa MurB [1] (setting [3]) of 0.32 kcal/mol per heavy atom.
Consider `Cc1ccc(-n2ncc(C(=O)O)c2C(F)(F)F)c(C)c1` [Fragment 39], for which, at Pa MurB [2] (setting [4]), the “SPR RU>RUf4 1.0 mM” value was “yes”. In addition, binding at Pa MurB [1] (setting [5]) was put at a Kd of 85.5 ± 8 µM. The compound also yielded an LE at Pa MurB [1] (setting [6]) of 0.28 kcal/mol per heavy atom.
For `Cc1c(-n2ncc(C(=O)O)c2C(F)(F)F)ccc(Cl)c1Cl` [Fragment 45], the “SPR RU>RUf4 1.0 mM” value at Pa MurB [2] (setting [7]) is given as “yes”. Further, on Pa MurB [1] (setting [3]), the LE turned out to be 0.32 kcal/mol per heavy atom.
For the compound `O=C(O)c1cnn(-c2ccccc2Br)c1C(F)(F)F` [Fragment 31], on Pa MurB [2] (setting [4]), the “SPR RU>RUf4 1.0 mM” value is recorded as “yes”. The same compound gave an LE on Pa MurB [1] (setting [6]) of 0.29 kcal/mol per heavy atom.
As for `Cc1cccc(-n2ncc(C(=O)O)c2C(F)(F)F)c1C` [Fragment 38], on Pa MurB [2] (setting [4]), the “SPR RU>RUf4 1.0 mM” value is “yes”. On Pa MurB [1] (setting [5]), this compound had a dissociation constant (Kd) of 99 ± 7.2 µM. For the same compound, at Pa MurB [1] (setting [6]), the LE was 0.27 kcal/mol per heavy atom.
Regarding `Cc1ccc(C)c(-n2ncc(C(=O)O)c2C(F)(F)F)c1` [Fragment 40], the “SPR RU>RUf4 1.0 mM” value on Pa MurB [2] (setting [4]) is on record as “yes”. Moreover, the LE at Pa MurB [1] (setting [6]) came out at 0.26 kcal/mol per heavy atom.
On to `COc1ccc(-n2ncc(C(=O)O)c2C(F)(F)F)cc1` [Fragment 35], for which the “SPR RU>RUf4 1.0 mM” value on Pa MurB [2] (setting [4]) is “no”.
In the case of `Cc1cc(C(=O)O)c(C)n1-c1cccc(Cl)c1` [Fragment 49], the “SPR RU>RUf4 1.0 mM” value at Pa MurB [2] (setting [7]) is listed as “yes”.
Regarding `Cc1c(-n2c(C)cc(C(=O)O)c2C(F)(F)F)ccc(Cl)c1Cl` [Fragment 55], the “SPR RU>RUf4 1.0 mM” value at Pa MurB [2] (setting [7]) was “yes”. The LE at Pa MurB [1] (setting [3]) worked out at 0.31 kcal/mol per heavy atom.
With `Cc1cc(Cl)c(Cl)cc1-n1ncc(C(=O)NS(=O)(=O)c2ccccc2)c1C(F)(F)F` [Fragment 64], at Pa MurB [1] (setting [8]), the LE stood at 0.22 kcal/mol per heavy atom.
Consider `Cc1cc(C(=O)O)c(C)n1-c1ccccc1` [Fragment 20], for which the “SPR RU>RUf4 1.0 mM” value at Pa MurB [2] (setting [9]) was “yes”. Besides, the LE on Pa MurB [1] (setting [10]) is 0.34 kcal/mol per heavy atom.
As for `Cc1cccc(C)c1-n1ncc(C(=O)O)c1C(F)(F)F` [Fragment 41], at Pa MurB [1] (setting [6]), the LE is on record as 0.31 kcal/mol per heavy atom.
As for `Cc1cc(C(=O)O)c(C)n1-c1ccc(Cl)cc1` [Fragment 50], at Pa MurB [2] (setting [7]), the “SPR RU>RUf4 1.0 mM” value is reported as “no”.
`CS(=O)(=O)NC(=O)c1cnn(-c2ccccc2)c1C(F)(F)F` [Fragment 59]: the “SPR RU>RUf4 1.0 mM” value at Pa MurB [2] (setting [11]) is recorded as “no”.
Consider `O=C(NS(=O)(=O)c1ccccc1)c1cnn(-c2ccccc2)c1C(F)(F)F` [Fragment 60], for which the “SPR RU>RUf4 1.0 mM” value at Pa MurB [2] (setting [11]) is given as “yes”. In addition, the Kd on Pa MurB [1] (Kd (ITC)) was determined as 320 ± 60 µM; on Pa MurB [1] (Kd(μM) ITC, Table 6, 50 μM Pa MurB, 3.0 mM fragment), 324 ± 59 µM. In addition, on Pa MurB [1] (setting [8]), the LE is listed as 0.18 kcal/mol per heavy atom.
As for `O=C(O)c1cnn(-c2ccccc2Cl)c1C(F)(F)F` [Fragment 30], the “SPR RU>RUf4 1.0 mM” value on Pa MurB [2] (setting [4]) is reported as “yes”. The compound also had an LE at Pa MurB [1] (setting [6]) of 0.27 kcal/mol per heavy atom.
With `Cc1c(C(=O)O)nnn1-c1ccccc1` [Fragment 19], the “SPR RU>RUf4 1.0 mM” value on Pa MurB [2] (setting [9]) is “no”. Also, on Pa MurB [1] (Kd(μM) ITC, Table 3, 50 μM MurB, 3.0 mM fragment), the equilibrium dissociation constant (Kd) amounted to 877 ± 154 µM. This compound yielded an LE at Pa MurB [1] (setting [10]) of 0.28 kcal/mol per heavy atom.
As to `Cc1cc(C(=O)O)c(C(F)(F)F)n1-c1ccccc1` [Fragment 22], the “SPR RU>RUf4 1.0 mM” value on Pa MurB [2] (setting [9]) is “yes”. The compound also displayed an LE at Pa MurB [1] (setting [10]) of 0.28 kcal/mol per heavy atom.
With `Cc1nc(C(=O)O)c(C)n1-c1ccccc1` [Fragment 21], the “SPR RU>RUf4 1.0 mM” value at Pa MurB [2] (setting [9]) is given as “no”.
For `Cc1cc(C(=O)O)c(C)n1-c1ccc(Cl)c(Cl)c1` [Fragment 48], the “SPR RU>RUf4 1.0 mM” value on Pa MurB [2] (setting [7]) is “no”. This compound also yielded an LE on Pa MurB [1] (setting [3]) of 0.33 kcal/mol per heavy atom.
Compound `Cc1cc(Cl)c(Cl)cc1-n1c(C)cc(C(=O)O)c1C` [Fragment 51] displayed an LE on Pa MurB [1] (setting [3]) of 0.33 kcal/mol per heavy atom.
In the case of `Cc1cccc(C)c1-n1ncc(C(=O)NS(=O)(=O)c2ccccc2)c1C(F)(F)F` [Fragment 62], the “SPR RU>RUf4 1.0 mM” value on Pa MurB [2] (setting [11]) is listed as “yes”. On Pa MurB [1] (setting [8]), this compound registered an LE of 0.22 kcal/mol per heavy atom.
Turning to `Cc1c(C(=O)O)cc(CCO)n1-c1ccccc1` [Fragment 23], at Pa MurB [1] (Kd (ITC)), the affinity, expressed as Kd, was 208 ± 15 µM. The LE at Pa MurB [1] (setting [10]) was 0.28 kcal/mol per heavy atom.
Consider `O=C(O)c1cnn(-c2c(Cl)cccc2Cl)c1C(F)(F)F` [Fragment 42], for which, on Pa MurB [2] (setting [4]), the “SPR RU>RUf4 1.0 mM” value is recorded as “yes”. For the same compound, on Pa MurB [1] (setting [5]), the Kd was 60.2 ± 4.4 µM. At Pa MurB [1] (setting [6]), this compound returned an LE of 0.29 kcal/mol per heavy atom.
Regarding `Cc1ccccc1-n1c(C)cc(C(=O)O)c1C(F)(F)F` [Fragment 53], the “SPR RU>RUf4 1.0 mM” value at Pa MurB [2] (setting [7]) is listed as “yes”. Moreover, the LE on Pa MurB [1] (setting [3]) worked out at 0.30 kcal/mol per heavy atom.
In turn, `Cc1c(-n2c(C)cc(C(=O)O)c2C)ccc(Cl)c1Cl` [Fragment 52] came in with an LE on Pa MurB [1] (setting [3]) of 0.33 kcal/mol per heavy atom.
In the case of `Cc1ccccc1-n1c(C)cc(C(=O)O)c1C` [Fragment 46], the “SPR RU>RUf4 1.0 mM” value on Pa MurB [2] (setting [7]) is given as “yes”. Further, the LE on Pa MurB [1] (setting [3]) was found to be 0.34 kcal/mol per heavy atom.
Regarding `Cc1ccccc1-n1ncc(C(=O)O)c1C(F)(F)F` [Fragment 32], at Pa MurB [2] (setting [4]), the “SPR RU>RUf4 1.0 mM” value is “yes”. In addition, on Pa MurB [1] (setting [6]), the LE turned out to be 0.31 kcal/mol per heavy atom.

The values above are taken from paper PMC7614804 (Journal of medicinal chemistry, 2022).
